SIRT5 inh – SIRT5 desuccinylase inhibitors, primary screen, biochemical, fluorescence imaging, single point, set 5 | inhibition, % at 15 µM | Purified SirT5, succinyl-peptide AMC, trypsin-coupled fluorescence | AID 652115, 2013 | NAD-dependent protein deacylase sirtuin-5, mitochondrial (Homo sapiens), Q9NXA8 | 330,000 compounds, 1.1% hits; in the data active = inhibition above about 15%; inconclusive = no clear call, values can overlap the other calls
DENV2 CPE – inhibitors of DENV2 cytopathic effect, primary screen, cell-based, plate reader, single concentration; DENV2-infected cells, cytopathic effect rescue; CPE inhibition, % at 9.99 µM; 350,000 compounds, 1.7% hits; AID 651640, 2012; in the data active = CPE inhibition above about 20%, passing the limit was not always enough; inconclusive = no clear call, values can overlap the other calls; tested in BHK-21 cells
E-sel inducer – E-selectin induction in HUVECs, primary screen, imaging, HUVEC, immunofluorescence imaging, single point | P16581 | normalized: neutral wells 0, TNF-alpha wells 100 | activation, % at 7.58 µM | 260,000 compounds, 0.37% hits | AID 686992, 2013;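 active = mean E-selectin-positive cell signal at least 10% of the positive control, reached in at least 60% of replicates, without over 20% cell loss; inconclusive = no rule given, readout overlaps actives, possibly toxicity-flagged; inactive = the rest, including those meeting only one limit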
Target sequence (P16581 whole entry, looked up): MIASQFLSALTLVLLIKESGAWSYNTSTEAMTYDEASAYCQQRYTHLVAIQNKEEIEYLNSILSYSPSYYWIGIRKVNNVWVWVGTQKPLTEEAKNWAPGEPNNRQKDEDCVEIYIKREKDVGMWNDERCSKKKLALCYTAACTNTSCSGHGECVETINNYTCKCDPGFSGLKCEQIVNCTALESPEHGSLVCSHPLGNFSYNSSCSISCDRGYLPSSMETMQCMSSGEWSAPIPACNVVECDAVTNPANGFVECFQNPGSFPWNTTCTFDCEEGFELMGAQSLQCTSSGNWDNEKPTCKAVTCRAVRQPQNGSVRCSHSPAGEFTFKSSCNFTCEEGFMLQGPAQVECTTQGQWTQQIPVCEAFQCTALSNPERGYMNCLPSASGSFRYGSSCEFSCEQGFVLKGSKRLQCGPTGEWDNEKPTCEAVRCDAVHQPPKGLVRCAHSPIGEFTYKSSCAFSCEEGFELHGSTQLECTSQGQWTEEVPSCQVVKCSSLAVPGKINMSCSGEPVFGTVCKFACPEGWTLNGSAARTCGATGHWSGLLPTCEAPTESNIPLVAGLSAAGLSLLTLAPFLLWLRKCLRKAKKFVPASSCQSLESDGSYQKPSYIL
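assay system = HUVEC, human umbilical vein endothelial cells | input = 3,000 HUVEC seeded per well | medium = EGM-2 growth medium on 0.1% gelatin-coated wells | dosing = one compound dose added by pin transfer | signal = immunofluorescence imaging | read-out basis = % PE-positive cells | control set = TNF-alpha, DMSO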
A number is an active result; . = inactive; ? = inconclusive; / = no result given. In the library only some 2.8% were active in any assay of this set; here they are far more common.

SMILES	SIRT5 inh	DENV2 CPE	E-sel inducer
O=C(NCCCCNC(=O)c1cccnc1Cl)c1cccnc1Cl	.	69	.
CCOc1cccc(C=NNc2ccc(S(=O)(=O)Nc3ccccc3C(=O)O)cc2[N+](=O)[O-])c1O	.	.	.
O=C(C[C@@H]1CC[C@H]2[C@@H](COC[C@@H](O)CN2C(=O)C2CCCC2)O1)NCc1ccncc1	.	.	.
COc1ccc(S(=O)(=O)N(C)C[C@@H]2Oc3c(NS(=O)(=O)c4ccc(C)cc4)cccc3C(=O)N([C@H](C)CO)C[C@H]2C)cc1	.	43.3	.
C[C@H](CO)N1C[C@H](C)[C@@H](CN(C)S(=O)(=O)c2ccccc2)Oc2ccc(NC(=O)Nc3ccc4c(c3)OCO4)cc2CC1=O	.	.	.
CO[C@@H](CN(C)C(=O)c1cnccn1)[C@@H](C)CN([C@@H](C)CO)S(=O)(=O)c1ccc(C)cc1	.	.	.
CNC(=O)C[C@H]1CC[C@@H]2[C@H](COc3ccc(NC(=O)Nc4ccc(Cl)cc4)cc3C(=O)N2C)O1	.	.	.
CCC(=O)N1C[C@@H](C)[C@H](OC)CN(C)C(=O)c2cc(NC(=O)c3cc(C)on3)ccc2OC[C@H]1C	/	/	.
Cc1ccccc1NC(=O)C(NC1CCCCC1)C(C)C (centres undefined)	36	.	/
O=C(N[C@H]1C=C[C@@H](CC(=O)N2CCN(c3ccccc3)CC2)O[C@H]1CO)c1ccccc1	.	71	.
CC(C)(C)C(=O)Nc1nnc(SCc2ccc(F)cc2)s1	/	/	.
C[C@@H]1CN([C@@H](C)CO)C(=O)c2cc(-c3ccncc3)cnc2O[C@@H]1CN(C)C(=O)c1ccncc1	.	.	.
O=C(NNC(=O)c1ccccc1F)c1ccco1	.	.	.
COc1ccc(CNC(=O)C[C@H]2C[C@@H]3c4cc(NS(=O)(=O)c5ccc(F)cc5)ccc4O[C@@H]3[C@H](CO)O2)cc1	.	.	.
C[C@H]1CN([C@@H](C)CO)C(=O)c2cccc(NC(=O)CCCCCC(=O)Nc3ccccc3N)c2O[C@@H]1CN(C)C	.	23.4	.
O=C(NCC[C@H]1CC[C@H](NC(=O)C2CCOCC2)[C@@H](CO)O1)c1ccc(F)cc1	.	.	.
CC1=CC(C)(C)n2c(O)c(N=N)c3c(C)c(C)cc1c32	.	.	/
CC(C)C[C@@H]1O[C@H](CCc2ccccc2)Cc2[nH]c(=S)[nH]c(=O)c21	.	.	/
COc1ccccc1OCCNC(=O)CN1C(=O)NC2(CCCCC2)C1=O	.	.	/
C[C@@H]1CN([C@@H](C)CO)C(=O)c2cc(C#CC3CCCCC3)cnc2O[C@@H]1CN(C)S(=O)(=O)c1ccccc1	16	.	.
Cc1noc(C)c1NC(=O)N(C)C[C@H]1OCCCC[C@H](C)Oc2ccc(NS(=O)(=O)c3cccs3)cc2C(=O)N([C@H](C)CO)C[C@@H]1C	.	.	.
C[C@H](CO)N1C[C@H](C)[C@@H](CN(C)C(=O)Nc2ccc3c(c2)OCO3)OCCCC[C@H](C)Oc2ccc(NC(=O)Nc3ccc(C(F)(F)F)cc3)cc2C1=O	.	.	.
C[C@@H]1CN([C@H](C)CO)C(=O)Cc2cc(NC(=O)Nc3ccc4c(c3)OCO4)ccc2O[C@@H]1CN(C)Cc1ccc(C(F)(F)F)cc1	.	.	/
C[C@@H]1CCCCO[C@H](CN(C)S(=O)(=O)c2ccc(F)cc2)[C@H](C)CN([C@H](C)CO)C(=O)c2cc(NC(=O)Nc3ccc(F)cc3)ccc2O1	/	.	.
Cc1noc(C)c1NC(=O)Nc1ccc2c(c1)C(=O)N([C@H](C)CO)C[C@H](C)[C@@H](CN(C)Cc1ccc(Oc3ccccc3)cc1)O2	.	.	.
SMILES	SIRT5 inh	DENV2 CPE	E-sel inducer
COc1ccccc1CNC(=O)C[C@@H]1C[C@H]2c3cc(NC(=O)CC4CC4)ccc3O[C@H]2[C@@H](CO)O1	/	.	.
COc1cc(CNC(=O)Nc2nc(C(N)c3ccccc3)cs2)cc(OC)c1OC (centres undefined)	21.1	.	.
CCCCCN(C(=O)CCC(=O)OCC(=O)c1ccc(CCC)cc1)c1c(N)n(CCCC)c(=O)[nH]c1=O	30	.	.
Cc1noc(C)c1NC(=O)N[C@@H]1CC[C@H](CC(=O)NCCCN(C)C)O[C@@H]1CO	.	.	.
C[C@H](CO)N1C[C@H](C)[C@@H](CN(C)S(=O)(=O)c2ccc(F)cc2)OCCCC[C@H](C)Oc2ccc(NS(=O)(=O)c3cccs3)cc2C1=O	.	.	.
COc1cc(-c2ccc(Nc3ccccc3C(=O)O)c(OC)c2)ccc1Nc1ccccc1C(=O)O	30	.	.
COc1ccc(S(=O)(=O)N(C)C[C@@H]2Oc3ccc(NC(=O)NC(C)C)cc3C(=O)N([C@H](C)CO)C[C@@H]2C)cc1	/	/	.
CCc1c(-c2cccc(Cl)c2)ncn1Cc1cccc(-c2ccccc2)c1	.	22	.
CCn1cnc2c(Nc3cc(F)cc(F)c3)nc(C#N)nc21	.	.	.
CCN1[C@H](C(=O)NCc2ccccc2)[C@@H](CO)[C@@H]2Cn3c(ccc(-c4cccnc4)c3=O)[C@@H]21	.	.	.
CC(=O)Nc1ccc(NC(=O)CSc2nnc(NC(=O)c3ccccc3F)s2)cc1	.	30	.
Cc1ccc(S(=O)(=O)N(C)C[C@@H]2Oc3ccc(NS(C)(=O)=O)cc3CC(=O)N([C@@H](C)CO)C[C@@H]2C)cc1	.	.	.
COc1ccc(S(=O)(=O)N[C@H]2C=C[C@@H](CC(=O)N3CCN(c4ccccc4)CC3)O[C@H]2CO)cc1	.	.	.
O=C(CCN1CCCCC1)NCC[C@H]1CC[C@H](NC(=O)Nc2ccc(Cl)cc2)[C@@H](CO)O1	.	?	.
O=C(C[C@H]1CC[C@@H]2[C@H](COC[C@@H](O)CN2C(=O)Nc2ccccc2)O1)NCc1ccncn1	.	.	.
O=C(Cn1c2[n+](c3ccccc31)CC(O)CS2)c1ccccc1 (centres undefined)	.	58	/
CCCCCCNC(=O)c1ccc(Br)o1	32.2	.	.
CCCCCCCCN1C(=O)[C@H](CC(=O)NCc2cccc(C(F)(F)F)c2)C[C@@]2(C(=O)OC)CC(C)(C)CC=C12	.	44	.
C[C@H](CO)N1C[C@H](C)[C@@H](CN(C)S(C)(=O)=O)Oc2ncc(C#CC3CCCC3)cc2C1=O	.	.	.
C[C@@H]1CN([C@@H](C)CO)C(=O)Cc2cc(NS(=O)(=O)c3cccs3)ccc2O[C@H]1CN(C)CC1CCCCC1	15	.	.
O=C(C1CCOCC1)N1[C@@H](CO)[C@@H](c2ccccc2)C12CN(Cc1cccnc1)C2	.	.	.
COc1ccc(S(=O)(=O)N(C)C[C@@H]2Oc3ccc(NC(=O)Nc4ccc5c(c4)OCO5)cc3CC(=O)N([C@H](C)CO)C[C@@H]2C)cc1	.	.	.
C[C@H]1CCCCO[C@H](CN(C)C)[C@@H](C)CN([C@@H](C)CO)C(=O)c2cc(NS(=O)(=O)c3cn(C)cn3)ccc2O1	.	.	.
N#Cc1ccc(C(=O)NC(=S)N2CCN(C=O)CC2)cc1	20.0	.	.
Nc1ncnc2c1ncn2[C@@H]1O[C@H](C(=O)N[C@@H](CCc2ccccc2)C(=O)N2CCN(C(=O)C(F)(F)F)CC2)[C@@H](O)[C@H]1O	.	.	.
